Screening results from PubChem.
Compounds with a hit are over-represented: about 4.8% of the library has one in this group of screens.
Jurkat NFkB inh: inhibitors of induced NF-kB luciferase reporter, primary screen, TCR NF-kB activation inhibitor project, cell-based, luminescence, uHTS; inhibition, % at 4 µM; AID 435003, 2010; 330,000 tested, 0.53% active; Jurkat, PMA/ionomycin-induced NF-kB luciferase reporter; in the data active = inhibition above about 50%
GPR7 antagonist: GPR7 receptor antagonists, primary screen, cell-based, fluorescence, single concentration | 290,000 tested, 1.1% active | inhibition, % at 4.4 µM | GPR7-expressing cells, fluorescence antagonist assay | Neuropeptides B/W receptor type 1 (Homo sapiens), P48145; in the data active = inhibition above about 16%, passing the limit was not always enough;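 also: cells stimulated with the agonist NPW; 0% = agonist with vehicle and 100% = vehicle without agonist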
Target sequence (P48145 whole entry, looked up): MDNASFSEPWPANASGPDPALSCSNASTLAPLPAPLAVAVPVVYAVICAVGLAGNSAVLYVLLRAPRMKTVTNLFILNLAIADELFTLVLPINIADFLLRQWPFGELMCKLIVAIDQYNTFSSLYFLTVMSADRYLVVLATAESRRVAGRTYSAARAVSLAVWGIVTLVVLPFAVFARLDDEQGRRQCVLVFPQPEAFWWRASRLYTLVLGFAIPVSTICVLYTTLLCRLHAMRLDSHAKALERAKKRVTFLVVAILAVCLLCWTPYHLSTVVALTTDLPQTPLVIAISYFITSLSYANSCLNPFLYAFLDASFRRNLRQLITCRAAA
T cruzi inh: inhibitors of intracellular T. cruzi growth, primary screen, luminescence, NIH3T3 host cells. T. cruzi beta-gal in NIH3T3, 90 h. inhibition, % (concentration not given with the values). 300,000 tested, 1.4% active;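 active = mean inhibition across valid replicates above about 55%, limit read from the data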;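 also: signal also drops with host cell toxicity which is not excluded here; 0% = plate median of DMSO wells and 100% = zero luminescence signal; higher percent means less beta-gal luminescence so fewer parasites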
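Incubation – ≥90 h infection period, 3 h prior cell attachment · System – NIH/3T3 fibroblasts plus reporter T. cruzi · Doses – compound pinned at 50 nL/well, DMSO · Read-out basis – percent inhibition of parasite-derived β-gal signal · Signal – luminescent β-galactosidase signal after 60 min lysis · Also added – 5000 T. cruzi trypomastigotes/well · Medium – Low-serum DMEM with 2% FBS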
HSF-1 act: HSF-1 activators, primary screen, NIH3T3-HGL cells, MG132 stress, luminescence, single point; activation, % at 9 µM; NIH3T3-HGL HSF-1 luciferase reporter, 8 h; 100% = twice DMSO control signal; AID 504408, 2011; 300,000 tested, 1.7% active;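 active = mean replicate activation of at least 50% with a set share of replicates each reaching 50%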;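 also: 0% = median of the neutral control wells and 100% = twice that signal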
697 NFkB inh: inhibitors of PMA/ionomycin-induced NF-kB reporter, 697 cells, primary screen, B-cell NF-kB inhibitor project, cell-based, luminescence, uHTS; 697 B-cell NF-kB luciferase reporter, 16 h; inhibition, % at 4 µM; 330,000 tested, 0.33% active; in the data active = inhibition above about 35%
HSF1 inh: HSF1 inhibitors in luciferase reporter cells, primary screen, cell-based, NIH3T3, luminescence; NIH3T3-HGL HSE-luciferase, MG132-induced, luminescence 8 h; stronger effect = lower value; activity change, negative = inhibition, % at 7.5 µM (by protocol); 300,000 tested, 0.77% active; AID 2098, 2009;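 active = more than half of replicate wells show activity change below -50%, luminescence cut by over half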;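 also: luciferase reports HSF-1 transcriptional activity via heat shock element; 0% = median of DMSO wells and -100% = zero luminescence signal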
697 NFkB conf: PMA/ionomycin-induced NF-kB reporter inhibitors, 697 retest, confirmation, B-cell NF-kB inhibitor project, cell-based, luminescence, single concentration; shares compounds with 697 NFkB inh; 697 B-cell NF-kB luciferase, 16 h; inhibition, % at 4 µM; 2,000 tested, 35% active; AID 449746, 2010; in the data active = inhibition mostly above about 28%, no sharp cut-off; inactive = mostly below about 22%
* = called active by the depositor.

What do the screens show for `Cc1ccnc(NS(=O)(=O)c2cc([N+](=O)[O-])ccc2C)c1`?
Jurkat NFkB inh: -6; GPR7 antagonist: -3; T cruzi inh: -7; HSF-1 act: 2; 697 NFkB inh: 36*; HSF1 inh: -7; 697 NFkB conf: -4

What do the screens show for `c1ccc(CNc2ncnc3ccccc23)cc1`?
Jurkat NFkB inh: 31; GPR7 antagonist: -2; T cruzi inh: -73; HSF-1 act: -10; 697 NFkB inh: -7; HSF1 inh: -19

What do the screens show for `CC(=O)Nc1ccc(NC(=O)CSc2nnc(-c3cccs3)n2N)cc1`?
Jurkat NFkB inh: 19; T cruzi inh: -4; HSF-1 act: -11; 697 NFkB inh: 40*; HSF1 inh: -5; 697 NFkB conf: -1

What do the screens show for `COc1ccc(CCNC(=O)c2cc(-c3ccco3)on2)cc1OC`?
Jurkat NFkB inh: -23; GPR7 antagonist: -11; T cruzi inh: -16; HSF-1 act: 4; 697 NFkB inh: 50*; HSF1 inh: -4; 697 NFkB conf: 18

What do the screens show for `CCC(C)c1ccc(-c2cc(C(=O)OCC(=O)Nc3cc(C)on3)c3ccccc3n2)cc1` (stereo not given)?
Jurkat NFkB inh: -54; GPR7 antagonist: -9; T cruzi inh: 5; HSF-1 act: 31; 697 NFkB inh: inactive; HSF1 inh: 13; 697 NFkB conf: -486

How did COc1cccc(/C=N/n2nnnc2N)c1OCc1ccccc1Cl do in these assays?
Jurkat NFkB inh: 17; GPR7 antagonist: -12; T cruzi inh: -1; HSF-1 act: -1; 697 NFkB inh: -14; HSF1 inh: -7

What do the screens show for `COc1ccccc1/C=C/C(=O)OCCN1CCOCC1`?
Jurkat NFkB inh: -11; GPR7 antagonist: -3; T cruzi inh: -19; HSF-1 act: 10; 697 NFkB inh: -5; HSF1 inh: 0

What do the screens show for `Nc1ccc(-c2ncc(-c3ccccc3)o2)cc1`?
Jurkat NFkB inh: -124; GPR7 antagonist: -6; T cruzi inh: -2; HSF-1 act: -27; 697 NFkB inh: 40*; HSF1 inh: -28; 697 NFkB conf: -6

Results for COc1ccc(CNC(=O)CCS(=O)(=O)Cc2cccc(Cl)c2)c(OC)c1 ?
Jurkat NFkB inh: 5; GPR7 antagonist: 4; T cruzi inh: 11; HSF-1 act: -6; 697 NFkB inh: -19; HSF1 inh: 0

What do the screens show for `O=C(/C=C/c1c(F)cccc1Cl)NCCCN1CCOCC1`?
Jurkat NFkB inh: -2; GPR7 antagonist: -18; T cruzi inh: 4; HSF-1 act: 0; 697 NFkB inh: 3; HSF1 inh: -1

Results for CCOc1ccc(/C=C2\SC(=S)N(CCCC(=O)NCCCN3CCOCC3)C2=O)cc1 ?
Jurkat NFkB inh: 11; GPR7 antagonist: 10; T cruzi inh: 27; HSF-1 act: -26; 697 NFkB inh: 38*; HSF1 inh: -29; 697 NFkB conf: 52*

How did CC(C)C(NC(=O)c1ccc(F)cc1)C(=O)N1CCN(C(=O)c2ccco2)CC1 (stereo not given) do in these assays?
Jurkat NFkB inh: 16; 697 NFkB inh: 14

Results for COc1ccc(/C=C2\SC(=S)N(CCC(=O)Nc3cccc(O)c3)C2=O)cc1OC ?
Jurkat NFkB inh: -10; GPR7 antagonist: -7; T cruzi inh: -15; HSF-1 act: 2; 697 NFkB inh: 37*; HSF1 inh: 4; 697 NFkB conf: 10
